Measurements published in ChEMBL document CHEMBL5537144, “Biological evaluation of carbohydrate-based aprepitant analogs for neuroblastoma treatment” (Eur J Med Chem, 2024).
pIC50: −log10 of the molar value. Activity calls are given as the source filed them. The rule behind the calls is not given here.

Experiments:
[1] = Cytotoxicity against human Kelly cells assessed as inhibition of cell viability incubated for 72 hrs by MTT assay; type: functional, cell-based
Outline: (§1)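 MTT assay. Cells were seeded and, after 24 h, treated for 72 h with graded concentrations: 0–400, 0–50 or 0–100 μM depending on compound, with aprepitant at 0–100 μM. Media were DMEM for SH-SY5Y, DMEM/F12 for RPE-1 and RPMI for Kelly, each with 10% FBS, at 37 °C and 5% CO2.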

[2] = Selectivity index, ratio of IC50 for human RPE-1 cells to IC50 for human Kelly cells
Outline: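 Selectivity index is IC50 in nonmalignant RPE-1 divided by IC50 in the cancer line (Kelly or SH-SY5Y). The index was calculated in each individual experiment and then averaged.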

[3] = Cytotoxicity against human RPE-1 cells assessed as inhibition of cell viability incubated for 72 hrs by MTT assay; type: toxicity, cell-based; settings: RPE-1 cells (TERT-RPE1); outline: as §1
SH-SY5Y = assay: Cytotoxicity against human SH-SY5Y cells assessed as inhibition of cell viability incubated for 72 hrs by MTT assay; type: functional, cell-based; outline: as §1
Kelly [4] = assay: Induction of cell cycle arrest at G2/M phase in human Kelly cells at 15 uM incubated for 48 hrs by flow cytometry; type: functional, cell-based
Outline: (§2)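 For cell cycle analysis, Kelly cells were treated 48 h with analogs at 20 or 40 μM or aprepitant at 15 μM. Cells were then harvested, fixed and stained with PI/RNase. G0/G1, S and G2/M fractions were measured by flow cytometry; mean ± SEM, n = 3 independent experiments.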

Kelly [5] = assay: Induction of cell cycle arrest at S phase in human Kelly cells at 15 uM incubated for 48 hrs by flow cytometry; type: functional, cell-based; outline: as §2

SMILES: C[C@@H](O[C@H]1O[C@H](CO)[C@@H](O)[C@H](N)[C@H]1OCc1ccc(F)cc1)c1cc(C(F)(F)F)cc(C(F)(F)F)c1
- pIC50 [1]: 4.47
- Ratio IC50 [2]: 4.3
- IC50 at 72 h [3]: 146 µM

SMILES: C[C@@H](O[C@H]1O[C@H](CO)[C@@H](O)[C@H](N=[N+]=[N-])[C@H]1OCc1ccc(F)cc1)c1cc(C(F)(F)F)cc(C(F)(F)F)c1
- pIC50 [1]: 4.05

SMILES: C[C@@H](O[C@H]1O[C@@H]2CO[C@@H](c3ccccc3)O[C@H]2[C@H](N=[N+]=[N-])[C@H]1OCc1ccc(F)cc1)c1cc(C(F)(F)F)cc(C(F)(F)F)c1
- pIC50 [1]: 3.63

SMILES: C[C@@H](O[C@H]1O[C@@H]2CO[C@@H](c3ccccc3)O[C@@H]2[C@H](O)[C@H]1OCc1ccc(F)cc1)c1cc(C(F)(F)F)cc(C(F)(F)F)c1
- pIC50 [1]: 3.95
- pIC50 (SH-SY5Y): 3.89

SMILES: C[C@@H](O[C@H]1O[C@@H]2CO[C@@H](c3ccccc3)O[C@H]2[C@H](N)[C@H]1OCc1ccc(F)cc1)c1cc(C(F)(F)F)cc(C(F)(F)F)c1
- pIC50 [1]: 5.20
- Ratio IC50 [2]: 14.7
- IC50 at 72 h [3]: 92.3 µM

SMILES: C[C@@H](O[C@H]1OCCN(Cc2n[nH]c(=O)[nH]2)[C@H]1c1ccc(F)cc1)c1cc(C(F)(F)F)cc(C(F)(F)F)c1 [APREPITANT]
- pIC50 [1]: 4.82
- Activity (Kelly [4]): inactive
- Ratio IC50 [2]: 11.7
- IC50 at 72 h [3]: 176 µM
- Activity (Kelly [5]): Active

SMILES: C[C@@H](O[C@@H]1O[C@@H]2CO[C@@H](c3ccccc3)O[C@H]2[C@H](N=[N+]=[N-])[C@H]1OCc1ccc(F)cc1)c1cc(C(F)(F)F)cc(C(F)(F)F)c1
- pIC50 [1]: 3.97

SMILES: C[C@@H](O[C@@H]1O[C@@H]2CO[C@@H](c3ccccc3)O[C@@H]2[C@H](O)[C@H]1OCc1ccc(F)cc1)c1cc(C(F)(F)F)cc(C(F)(F)F)c1
- pIC50 [1]: 4.31
- Ratio IC50 [2]: 4.6
- IC50 at 72 h [3]: 251 µM

SMILES: C[C@@H](O[C@@H]1O[C@H](CO)[C@@H](O)[C@H](N=[N+]=[N-])[C@H]1OCc1ccc(F)cc1)c1cc(C(F)(F)F)cc(C(F)(F)F)c1
- pIC50 [1]: 4.77
